Results reported in ChEMBL document CHEMBL2177095, “Discovery of selective and potent inhibitors of gram-positive bacterial thymidylate kinase (TMK)” (J Med Chem, 2012).
pIC50: −log10 of the molar value. Converted amounts (≈) assume the structure as drawn.

Experiments:
Thymidylate kinase = molecular target: T1, Thymidylate kinase (Homo sapiens, UniProt P23919); assay: Inhibition of human thymidylate kinase assessed as effect on ATP production by Escherichia coli DdlA and Malachite green reagent based assay
T1 sequence (P23919 whole entry): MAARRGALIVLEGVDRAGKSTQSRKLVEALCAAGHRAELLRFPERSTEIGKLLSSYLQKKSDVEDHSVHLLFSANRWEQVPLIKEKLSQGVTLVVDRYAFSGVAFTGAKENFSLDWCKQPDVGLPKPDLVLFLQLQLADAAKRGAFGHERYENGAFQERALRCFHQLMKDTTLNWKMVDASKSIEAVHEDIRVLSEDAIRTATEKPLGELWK

[1] = Inhibition of Staphylococcus aureus thymidylate kinase assessed as effect on conversion of dTDP to dTMP by luciferin/luciferase reporter gene based assay
Staphylococcus aureus [2] = assay: Antimicrobial activity against methicillin and quinolone-resistant Staphylococcus aureus by broth microdilution method; format: functional
How it was run: (§1)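 MICs were determined against bacterial strains from the AstraZeneca collection. For S. aureus, MSQS means methicillin- and quinolone-sensitive, and MRQR means methicillin- and quinolone-resistant.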

[3] = Toxicity against human A549 cells; format: cell-based; conditions: read-out: MIC
Staphylococcus aureus [4] = assay: Antimicrobial activity against methicillin and quinolone-sensitive Staphylococcus aureus by broth microdilution method; format: functional; how it was run: as §1
Streptococcus pneumoniae = assay: Antimicrobial activity against Streptococcus pneumoniae by broth microdilution method; format: functional
How it was run: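 Test organisms were strains from the AstraZeneca collection.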

Candida albicans = assay: Toxicity against Candida albicans; format: organism-based
[5] = Inhibition of Streptococcus pneumoniae thymidylate kinase assessed as effect on conversion of dTDP to dTMP by luciferin/luciferase reporter gene based assay
[6] = Partition coefficient, log D of the compound at pH 7.4 by shake flask method; conditions: octanol/water

CCC[C@H](c1ccc(C(=O)O)c(Oc2cccc(Cl)c2)c1)N1CCC[C@H](n2cc(C)c(=O)[nH]c2=O)C1
pIC50 (Thymidylate kinase): 3.82
pIC50 [1]: 8.08
MIC (Staphylococcus aureus [2]): 1 µg/mL (≈ 1.95 µM)
MCC [3]: > 64 µg/mL
MIC (Staphylococcus aureus [4]): 1 µg/mL (≈ 1.95 µM)
MIC (Streptococcus pneumoniae): 0.05 µg/mL (≈ 0.0977 µM)
MIC (Candida albicans): > 64 µg/mL
pIC50 [5]: 9.52

Cc1cn([C@H]2CCCN([C@H](CC(C)C)c3ccc(C(=O)O)c(Oc4cccc(Cl)c4)c3)C2)c(=O)[nH]c1=O
MIC (Staphylococcus aureus [2]): 1 µg/mL (≈ 1.9 µM)
MIC (Staphylococcus aureus [4]): 1 µg/mL (≈ 1.9 µM)
MIC (Streptococcus pneumoniae): 0.03 µg/mL (≈ 0.057 µM)
pIC50 [5]: > 9.70
logD [6]: 0.9

Cc1cn([C@H]2CCCN(Cc3cccc(Oc4cccc(F)c4)c3)C2)c(=O)[nH]c1=O
pIC50 [1]: 5.49
pIC50 [5]: 6.40

CCC(CC)C[C@H](c1ccc(C(=O)O)c(Oc2cccc(Cl)c2)c1)N1CCC[C@H](n2cc(C)c(=O)[nH]c2=O)C1
pIC50 [1]: > 8.52
MIC (Staphylococcus aureus [2]): 0.1 µg/mL (≈ 0.18 µM)
MIC (Staphylococcus aureus [4]): 0.25 µg/mL (≈ 0.451 µM)
MIC (Streptococcus pneumoniae): 0.02 µg/mL (≈ 0.0361 µM)
pIC50 [5]: 10.00
logD [6]: 1.7

Cc1cn(C2CCCN(Cc3cccc(Oc4cccc(C(F)(F)F)c4)c3)C2)c(=O)[nH]c1=O (racemic)
pIC50 [5]: 4.82

Cc1ccc(Oc2cccc(CN3CCCC(n4cc(C)c(=O)[nH]c4=O)C3)c2)cc1 (racemic)
pIC50 [1]: 4.23
pIC50 [5]: 5.22

Cc1cn([C@H]2CCCN(Cc3cccc(Oc4ccc(Cl)cc4)c3)C2)c(=O)[nH]c1=O
pIC50 [1]: 5.07
pIC50 [5]: 6.40

Cc1cn([C@H]2CCCN(Cc3ccc(C(=O)O)c(Oc4cccc(Cl)c4)c3)C2)c(=O)[nH]c1=O
pIC50 [1]: 7.14
MIC (Staphylococcus aureus [2]): 32 µg/mL (≈ 68.1 µM)
MIC (Staphylococcus aureus [4]): 32 µg/mL (≈ 68.1 µM)
MIC (Streptococcus pneumoniae): 1 µg/mL (≈ 2.13 µM)
pIC50 [5]: 8.72

Cc1cn(C2CCCN(Cc3cccc(Oc4ccc(Cl)cc4)c3)C2)c(=O)[nH]c1=O (racemic)
pIC50 [1]: 4.46
pIC50 [5]: 5.89

Cc1cn([C@H]2CCCN(Cc3cccc(Oc4cc(Cl)cc(Cl)c4)c3)C2)c(=O)[nH]c1=O
pIC50 [1]: 5.82
pIC50 [5]: 6.40

CC[C@@H](c1ccc(C(=O)O)c(Oc2cccc(Cl)c2)c1)N1CCC[C@H](n2cc(C)c(=O)[nH]c2=O)C1
pIC50 [1]: 7.74
MIC (Staphylococcus aureus [2]): 4 µg/mL (≈ 8.03 µM)
MIC (Staphylococcus aureus [4]): 2 µg/mL (≈ 4.02 µM)
MIC (Streptococcus pneumoniae): 0.25 µg/mL (≈ 0.502 µM)
pIC50 [5]: 8.52
logD [6]: 0.2

Cc1cccc(Oc2cc(CN3CCC[C@H](n4cc(C)c(=O)[nH]c4=O)C3)ccc2C(=O)O)c1
pIC50 [1]: 6.94
MIC (Staphylococcus aureus [2]): 128 µg/mL (≈ 285 µM)
MIC (Staphylococcus aureus [4]): 64 µg/mL (≈ 142 µM)
MIC (Streptococcus pneumoniae): 4 µg/mL (≈ 8.9 µM)
pIC50 [5]: 8.10

Cc1ccc(Oc2cccc(CN3CCC[C@H](n4cc(C)c(=O)[nH]c4=O)C3)c2)cc1Cl
pIC50 [1]: 5.72
pIC50 [5]: 6.00

CC[C@H](c1ccc(C(=O)O)c(Oc2cccc(Cl)c2)c1)N1CCC[C@H](n2cc(C)c(=O)[nH]c2=O)C1 (racemic)
pIC50 [1]: 7.86
MIC (Staphylococcus aureus [2]): 2 µg/mL (≈ 4.02 µM)
MIC (Staphylococcus aureus [4]): 2 µg/mL (≈ 4.02 µM)
MIC (Streptococcus pneumoniae): 0.1 µg/mL (≈ 0.201 µM)
pIC50 [5]: 9.22
logD [6]: 0.2

Cc1cn([C@H]2CCCN([C@@H](CC(C)C)c3ccc(C(=O)O)c(Oc4cccc(Cl)c4)c3)C2)c(=O)[nH]c1=O
pIC50 [1]: 7.87
MIC (Staphylococcus aureus [2]): 2 µg/mL (≈ 3.8 µM)
MIC (Staphylococcus aureus [4]): 2 µg/mL (≈ 3.8 µM)
MIC (Streptococcus pneumoniae): 0.05 µg/mL (≈ 0.0951 µM)
pIC50 [5]: 9.22
logD [6]: 0.9

Cc1cn([C@@H]2CCCN(Cc3cccc(Oc4ccc(Cl)c(Cl)c4)c3)C2)c(=O)[nH]c1=O
pIC50 [1]: < 3.70
pIC50 [5]: 4.74

Cc1cn([C@H]2CCCN([C@H](CC3CCCCC3)c3ccc(C(=O)O)c(Oc4cccc(Cl)c4)c3)C2)c(=O)[nH]c1=O
pIC50 [1]: 9.15
MIC (Staphylococcus aureus [2]): 0.1 µg/mL (≈ 0.177 µM)
MIC (Staphylococcus aureus [4]): 0.25 µg/mL (≈ 0.442 µM)
MIC (Streptococcus pneumoniae): 0.01 µg/mL (≈ 0.0177 µM)
pIC50 [5]: > 10.00

COc1ccc(Oc2cccc(CN3CCCC(n4cc(C)c(=O)[nH]c4=O)C3)c2)cc1 (racemic)
pIC50 [1]: 3.84
pIC50 [5]: 5.05

CCCC(C)(C)C[C@H](c1ccc(C(=O)O)c(Oc2cccc(Cl)c2)c1)N1CCC[C@H](n2cc(C)c(=O)[nH]c2=O)C1
pIC50 [1]: 9.15
MIC (Staphylococcus aureus [2]): 0.06 µg/mL (≈ 0.106 µM)
MIC (Staphylococcus aureus [4]): 0.25 µg/mL (≈ 0.44 µM)
MIC (Streptococcus pneumoniae): 0.06 µg/mL (≈ 0.106 µM)
pIC50 [5]: 9.52
logD [6]: 2

Cc1cn([C@H]2CCCN([C@H](CC3CCOCC3)c3ccc(C(=O)O)c(Oc4cccc(Cl)c4)c3)C2)c(=O)[nH]c1=O
pIC50 [1]: 8.80
MIC (Staphylococcus aureus [2]): 8 µg/mL (≈ 14.1 µM)
MIC (Staphylococcus aureus [4]): 16 µg/mL (≈ 28.2 µM)
MIC (Streptococcus pneumoniae): 0.1 µg/mL (≈ 0.176 µM)
pIC50 [5]: > 10.00
logD [6]: -0.25

Cc1cn([C@H]2CCCN(Cc3ccc(C(=O)O)c(Oc4cccc(C(F)(F)F)c4)c3)C2)c(=O)[nH]c1=O
pIC50 (Thymidylate kinase): < 3.70
MIC (Staphylococcus aureus [2]): 64 µg/mL (≈ 127 µM)
MCC [3]: > 64 µg/mL
MIC (Staphylococcus aureus [4]): 64 µg/mL (≈ 127 µM)
MIC (Streptococcus pneumoniae): 4 µg/mL (≈ 7.94 µM)
MIC (Candida albicans): > 64 µg/mL
pIC50 [5]: 8.00
logD [6]: -0.38

Cc1cn([C@H]2CCCN(Cc3ccc(C(=O)O)c(Oc4cccc(F)c4)c3)C2)c(=O)[nH]c1=O
pIC50 [1]: 6.47
MIC (Staphylococcus aureus [2]): 128 µg/mL (≈ 282 µM)
MIC (Staphylococcus aureus [4]): 128 µg/mL (≈ 282 µM)
MIC (Streptococcus pneumoniae): 32 µg/mL (≈ 70.6 µM)
pIC50 [5]: 7.55
logD [6]: -1

Cc1cn([C@H]2CCCN([C@@H](CC(C)(C)C)c3ccc(C(=O)O)c(Oc4cccc(Br)c4)c3)C2)c(=O)[nH]c1=O
pIC50 [1]: 8.55
MIC (Staphylococcus aureus [2]): 1 µg/mL (≈ 1.71 µM)
MIC (Staphylococcus aureus [4]): 2 µg/mL (≈ 3.42 µM)
MIC (Streptococcus pneumoniae): 0.03 µg/mL (≈ 0.0513 µM)
pIC50 [5]: 9.22
logD [6]: 1.2

Cc1cn([C@H]2CCCN(Cc3cccc(Oc4cc(F)cc(Cl)c4)c3)C2)c(=O)[nH]c1=O
pIC50 [1]: 5.68
pIC50 [5]: 7.00

Cc1cn([C@H]2CCCN(Cc3cccc(Oc4cccc(Cl)c4)c3)C2)c(=O)[nH]c1=O
pIC50 [1]: 5.92
pIC50 [5]: 6.82

Cc1cn([C@@H]2CCCN(Cc3cccc(Oc4ccc(Cl)cc4)c3)C2)c(=O)[nH]c1=O
pIC50 [1]: < 3.70
pIC50 [5]: 5.29

Cc1cn([C@H]2CCCN([C@@H](C)c3ccc(C(=O)O)c(Oc4cccc(Cl)c4)c3)C2)c(=O)[nH]c1=O
pIC50 [1]: 7.53
MIC (Staphylococcus aureus [2]): 8 µg/mL (≈ 16.5 µM)
MIC (Staphylococcus aureus [4]): 8 µg/mL (≈ 16.5 µM)
MIC (Streptococcus pneumoniae): 0.25 µg/mL (≈ 0.517 µM)
pIC50 [5]: 9.00
logD [6]: -0.3

Cc1cccc(Oc2cccc(CN3CCC[C@H](n4cc(C)c(=O)[nH]c4=O)C3)c2)c1
pIC50 [1]: 5.57
pIC50 [5]: 6.52

Cc1cn([C@H]2CCCN([C@H](CC34CC5CC(CC(C5)C3)C4)c3ccc(C(=O)O)c(Oc4cccc(Br)c4)c3)C2)c(=O)[nH]c1=O
pIC50 [1]: 8.96
MIC (Staphylococcus aureus [2]): 0.1 µg/mL (≈ 0.151 µM)
MIC (Staphylococcus aureus [4]): 0.25 µg/mL (≈ 0.377 µM)
MIC (Streptococcus pneumoniae): 0.03 µg/mL (≈ 0.0453 µM)
pIC50 [5]: 10.00
logD [6]: 2.5

Cc1cn([C@H]2CCCN(Cc3cccc(Oc4ccc(Cl)c(Cl)c4)c3)C2)c(=O)[nH]c1=O
pIC50 [1]: 5.59
pIC50 [5]: 6.40

Cc1cn([C@H]2CCCN(Cc3ccc(C(=O)O)c(Oc4cccc(Br)c4)c3)C2)c(=O)[nH]c1=O
pIC50 [1]: 7.57
MIC (Staphylococcus aureus [2]): 32 µg/mL (≈ 62.2 µM)
MIC (Staphylococcus aureus [4]): 16 µg/mL (≈ 31.1 µM)
MIC (Streptococcus pneumoniae): 1 µg/mL (≈ 1.94 µM)
pIC50 [5]: 9.00
logD [6]: -0.51

Cc1cn([C@H]2CCCN(Cc3cccc(Oc4cccc(Br)c4)c3)C2)c(=O)[nH]c1=O
pIC50 [1]: 6.22
pIC50 [5]: 7.00

CCC(C)(CC)C[C@H](c1ccc(C(=O)O)c(Oc2cccc(Br)c2)c1)N1CCC[C@H](n2cc(C)c(=O)[nH]c2=O)C1
pIC50 [1]: 8.89
MIC (Staphylococcus aureus [2]): 0.03 µg/mL (≈ 0.049 µM)
MIC (Staphylococcus aureus [4]): 0.1 µg/mL (≈ 0.163 µM)
MIC (Streptococcus pneumoniae): 0.03 µg/mL (≈ 0.049 µM)
pIC50 [5]: 9.52
logD [6]: 2

CCC[C@@H](c1ccc(C(=O)O)c(Oc2cccc(Cl)c2)c1)N1CCC[C@H](n2cc(C)c(=O)[nH]c2=O)C1
pIC50 [1]: 7.74
MIC (Staphylococcus aureus [2]): 4 µg/mL (≈ 7.81 µM)
MIC (Staphylococcus aureus [4]): 4 µg/mL (≈ 7.81 µM)
MIC (Streptococcus pneumoniae): 0.1 µg/mL (≈ 0.195 µM)
pIC50 [5]: 9.22
